According to ChEMBL document CHEMBL1122504, “Heterocyclic Quinones. 4. A new highly cytotoxic drug: 6,7-bis(1-aziridinyl)-5,8-quinazolinedione” (1983):
Several values for one entry are separate records, joined by “and”; a condition that tells them apart may be missing. Identical values can stand only once.

Experiments:
P388 [1] = test: MST of treated animal over control when administered at a dose of 10 mg/kg intraperitoneally on Q01Dx01 treatment schedule; type: functional, Mus musculus; conditions: route intraperitoneal
How it was run: (§1)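 P388 leukaemia: DBA/2 mice inoculated with 10^6 cells on day 0; treatment began day 1 at the stated route and schedule. Drug was dissolved in 0.15 M NaCl saline. The read-out was median survival time (MST, days), with toxicity taken as survivors on day 5. T/C% = treated MST/control MST × 100; ≥125% is considered significant.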

P388 [2] = test: MST of treated animal over control when administered at a dose of 2.5 mg/kg intravenously on Q01Dx01 treatment schedule; type: functional, Mus musculus; conditions: route intravenous; how it was run: as §1
L1210 [3] = test: MST of treated animal over control when administered at a dose of 5 mg/kg intraperitoneally on Q01Dx05 treatment schedule in L1210 cell lines; type: functional, Mus musculus; conditions: route intraperitoneal
How it was run: (§2)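 L1210 leukaemia: DBA/2 mice inoculated ip with 10^5 cells on day 0, with ip drug in 0.15 M NaCl saline on the stated schedule. The read-out was median survival time in days, with toxicity taken as survivors on day 5. T/C% = treated MST/control MST × 100; >125% is considered significant.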

Salmonella typhimurium [4] = test: Mutagenesis test was performed at 60 uM concentration in Salmonella Typhimurium TA 98; type: functional, Salmonella enterica subsp. enterica serovar Typhimurium
How it was run: (§3)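 Salmonella typhimurium his auxotrophs TA98 and TA100 were tested by liquid suspension without metabolic activation. Overnight Oxoid nutrient broth cultures were subcultured, grown 2 h, then exposed to drug for 5 h. Cells were washed, resuspended to A650 2.50, and plated in top agar (0.6% agar, 0.6% NaCl). His+ revertants per plate were counted after 48 h at 37 °C; values are means of three assays.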

L1210 [5] = test: MST of treated animal over control when administered at a dose of 15 mg/kg intraperitoneally on Q01Dx02 treatment schedule in L1210 cell lines; type: functional, Mus musculus; conditions: route intraperitoneal; how it was run: as §2
Salmonella typhimurium [6] = test: Mutagenesis test was performed at 10 uM concentration in Salmonella Typhimurium TA 98; type: functional, Salmonella enterica subsp. enterica serovar Typhimurium; how it was run: as §3
Sarcoma-180 [7] = test: Number of survivors of sarcoma 180 cell line on day 5/ number of treated mice at a dose of 1 ip injection of 10 mg/kg on Q01Dx01 treatment schedule; 10/10; type: functional, Mus musculus; conditions: route intraperitoneal
B16 [8] = test: Median survival time of […] melanocarcinoma cell line after a dose of 5 mg/kg administered intraperitoneally on Q01Dx01 treatment schedule; type: functional, Mus musculus; conditions: route intraperitoneal
How it was run: (§4)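 B16 melanocarcinoma: C57Bl/6 mice implanted sc with cell suspension on day 0; single ip dose in 0.15 M NaCl saline given on day 1. Median survival time was recorded in days, with toxicity taken as survivors on day 5. T/C% = treated MST/control MST × 100; >125% is considered significant.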

Salmonella typhimurium [9] = test: Mutagenesis test was performed at 0.7 uM concentration in Salmonella Typhimurium TA 98; type: functional, Salmonella enterica subsp. enterica serovar Typhimurium; how it was run: as §3
L1210 [10] = test: Number of survivors of L1210 cell line on day 5/ number of treated mice at a dose of 5ip injection of 10 mg/kg on Q01Dx05 treatment schedule; 10/10; type: functional, Mus musculus
Sarcoma-180 [11] = test: Median survival time of sarcoma 180 cell line after a dose of 20 mg/kg administered intraperitoneally on Q01Dx01 treatment schedule; type: functional, Mus musculus; conditions: route intraperitoneal
How it was run: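 Sarcoma 180 was inoculated ip in Swiss mice (10^6 cells, day 0), and drug was given ip in 0.15 M NaCl saline. Median survival time was recorded in days; antitumor activity was expressed as treated MST over control MST ×100, significant above 125%.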

Salmonella typhimurium [12] = test: Mutagenesis test was performed at 0.7 uM concentration in Salmonella Typhimurium TA 100; type: functional, Salmonella enterica subsp. enterica serovar Typhimurium; how it was run: as §3
L1210 [13] = test: MST of treated animal over control when administered at a dose of 2.5 mg/kg intraperitoneally on Q01Dx09 treatment schedule in L1210 cell lines; type: functional, Mus musculus; conditions: route intraperitoneal; how it was run: as §2
P388 [14] = test: Number of survivors of P388 lymphocytic leukemia cell line on day 5/ number of treated mice at a dose of 5 ip injection of 10 mg/kg on Q01Dx05 treatment schedule; 10/10; type: functional, Mus musculus; conditions: route intraperitoneal
P388 [15] = test: Median survival time of P388 lymphocytic leukemia cell line after a dose of 2.5 mg/kg administered intravenously on Q01Dx01 treatment schedule; type: functional, Mus musculus; conditions: route intravenous; how it was run: as §1
P388 [16] = test: Median survival time of P388 lymphocytic leukemia cell line after a dose of 2.5 mg/kg administered intraperitoneally on Q01Dx09 treatment schedule; type: functional, Mus musculus; conditions: route intraperitoneal; how it was run: as §1
P388 [17] = test: MST of treated animal over control when administered at a dose of 10 mg/kg intraperitoneally on Q04Dx03 treatment schedule; type: functional, Mus musculus; conditions: route intraperitoneal; how it was run: as §1
P388 [18] = test: MST of treated animal over control when administered at a dose of 5 mg/kg intraperitoneally on Q01Dx05 treatment schedule; type: functional, Mus musculus; conditions: route intraperitoneal; how it was run: as §1
B16 [19] = test: Median survival time of […] melanocarcinoma cell line after a dose of 2.5 mg/kg administered intraperitoneally on Q01Dx01 treatment schedule; type: functional, Mus musculus; conditions: route intraperitoneal; how it was run: as §4
Sarcoma-180 [20] = test: MST of treated animal over control when administered at a dose of 20 mg/kg intraperitoneally on Q01Dx01 treatment schedule in sarcoma 180 cell lines; type: functional, Mus musculus; conditions: route intraperitoneal
How it was run: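 Sarcoma 180: Swiss mice inoculated ip with 10^6 cells on day 0, with single ip injection of drug in 0.15 M NaCl saline. Median survival time was recorded in days, with toxicity taken as survivors on day 5. T/C% = treated MST/control MST × 100; >125% is considered significant.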

L1210 [21] = test: Median survival time of L1210 cell line after a dose of 2.5 mg/kg administered intraperitoneally on Q01Dx09 treatment schedule; type: functional, Mus musculus; conditions: route intraperitoneal; how it was run: as §2
L1210 [22] = test: Median survival time of L1210 cell line after a dose of 10 mg/kg administered intraperitoneally on Q01Dx02 treatment schedule; type: functional, Mus musculus; conditions: route intraperitoneal; how it was run: as §2
Salmonella typhimurium [23] = test: Mutagenesis test was performed at 60 uM concentration in Salmonella Typhimurium TA 100; type: functional, Salmonella enterica subsp. enterica serovar Typhimurium; how it was run: as §3
B16 [24] = test: MST of treated animal over control when administered at a dose of 5 mg/kg intraperitoneally on Q01Dx01 treatment schedule in B16 melanocarcinoma cell lines; type: functional, Mus musculus; conditions: route intraperitoneal; how it was run: as §4
P388 [25] = test: Median survival time of P388 lymphocytic leukemia cell line after a dose of 10 mg/kg administered perorally on Q01Dx07 treatment schedule; type: functional, Mus musculus; conditions: route oral; how it was run: as §1
L1210 [26] = test: Concentration that decreases the growth rate of the L1210 cells by 50% after 48 hr of culture; type: functional; conditions: Mus musculus, L1210, 48 h; read-out: ID50 (the source's name)
How it was run: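 L1210 leukemia cells cultured with increasing drug concentrations for 48 h at 37 °C under 5% CO2. Percentage inhibition of control growth was fitted by least-squares linear regression against log dose, and the concentration lowering control growth by 50% was estimated from the regression equation.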

P388 [27] = test: Median survival time of P388 lymphocytic leukemia cell line after a dose of 5 mg/kg administered intraperitoneally on Q01Dx09 treatment schedule; type: functional, Mus musculus; conditions: route intraperitoneal; how it was run: as §1
Salmonella typhimurium [28] = test: Mutagenesis test was performed at 4 uM concentration in Salmonella Typhimurium TA 100; type: functional, Salmonella enterica subsp. enterica serovar Typhimurium; how it was run: as §3
P388 [29] = test: MST of treated animal over control when administered at a dose of 20 mg/kg perorally on Q01Dx07 treatment schedule; type: functional, Mus musculus; conditions: route oral; how it was run: as §1
P388 [30] = test: Number of survivors of P388 lymphocytic leukemia cell line on day 5/ number of treated mice at a dose of 1 i.v. injection of 5 mg/kg on Q01Dx01 treatment schedule; 10/10; type: functional, Mus musculus; conditions: route intravenous

O=C1C(N2CC2)=C(N2CC2)C(=O)c2ncncc21
T/C (P388 [1]): 118% | T/C (P388 [2]): 103% | T/C (L1210 [3]): 108% | Revertants/plate (Salmonella typhimurium [4]): 1080 | T/C (L1210 [5]): 104% | Revertants/plate (Salmonella typhimurium [6]): 89 | Toxicity Survivors (Sarcoma-180 [7]): 10 | MST (B16 [8]): 15.7 days | Revertants/plate (Salmonella typhimurium [9]): 101 | Toxicity Survivors (L1210 [10]): 10 | MST (Sarcoma-180 [11]): 19 days | Revertants/plate (Salmonella typhimurium [12]): 94 | T/C (L1210 [13]): 109% | Toxicity Survivors (P388 [14]): 10 | MST (P388 [15]): 10.4 days | MST (P388 [16]): 10.4 days | T/C (P388 [17]): 132% | T/C (P388 [18]): 138% | MST (B16 [19]): 15.7 days | T/C (Sarcoma-180 [20]): 110% | MST (L1210 [21]): 9.1 days | MST (L1210 [22]): 9 days | Revertants/plate (Salmonella typhimurium [23]): 501 | T/C (B16 [24]): 126% | MST (P388 [25]): 7.6 days | IC50 (L1210 [26]): 0.02 µg/mL and 80 nM | MST (P388 [27]): 10.4 days | Revertants/plate (Salmonella typhimurium [28]): 87 | T/C (P388 [29]): 105% | Toxicity Survivors (P388 [30]): 10
